According to ChEMBL document CHEMBL1687916, “Non-nucleoside inhibitors of human adenosine kinase: synthesis, molecular modeling, and biological studies” (J Med Chem, 2011):

Key:
Adenosine kinase = Adenosine kinase (Homo sapiens, UniProt P55263); assay: Inhibition of human adenosine kinase
[1] = target: T1, Adenosine deaminase (Bos taurus) (UniProt P56658); assay: Inhibition of bovine ADA at 100 uM by spectrophotometric analysis
T1 sequence (whole entry): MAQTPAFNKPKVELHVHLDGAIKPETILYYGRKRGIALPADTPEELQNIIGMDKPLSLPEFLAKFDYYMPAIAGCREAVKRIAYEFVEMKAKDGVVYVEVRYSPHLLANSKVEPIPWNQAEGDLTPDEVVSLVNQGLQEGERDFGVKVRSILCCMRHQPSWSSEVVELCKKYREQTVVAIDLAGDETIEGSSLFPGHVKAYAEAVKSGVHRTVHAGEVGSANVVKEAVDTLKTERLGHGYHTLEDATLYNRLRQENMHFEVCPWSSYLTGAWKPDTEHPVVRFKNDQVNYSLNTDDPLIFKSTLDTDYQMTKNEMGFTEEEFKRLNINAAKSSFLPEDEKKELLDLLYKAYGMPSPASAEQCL
How it was run: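 Adenosine deaminase assayed at 30 C with 50 μM Ado, 50 mM potassium phosphate pH 7.2 and 0.3 nM enzyme. Deamination was followed as A262 change over 2 min. Compound tested at 100 μM, with DMSO at most 4% final and a substrate-free blank. Percent inhibition from two determinations in triplicate.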

NIH3T3 = assay: Cytotoxicity against mouse 3T3 cells by phenyltetrazolium bromide assay; type: functional, cell-based
How it was run: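 Murine 3T3 fibroblasts; proliferation measured by MTT assay, with IC50 reported. Each value is the mean of three determinations; Student's t test, p < 0.05.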

Sequence of Adenosine kinase (P55263 whole entry): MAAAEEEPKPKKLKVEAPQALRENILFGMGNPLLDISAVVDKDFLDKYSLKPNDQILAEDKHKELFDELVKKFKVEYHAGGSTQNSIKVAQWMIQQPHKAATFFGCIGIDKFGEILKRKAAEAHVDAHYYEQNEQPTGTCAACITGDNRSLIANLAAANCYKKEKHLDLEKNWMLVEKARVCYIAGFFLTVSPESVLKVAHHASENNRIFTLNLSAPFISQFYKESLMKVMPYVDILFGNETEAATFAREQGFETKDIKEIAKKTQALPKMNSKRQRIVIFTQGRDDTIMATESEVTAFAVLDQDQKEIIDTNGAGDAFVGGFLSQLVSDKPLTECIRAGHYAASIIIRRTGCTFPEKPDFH

Row | Compound | IC50 (Adenosine kinase; read-out: IC50) [µM] | other results
1 | CCC1(c2ccc(CSc3ccc(C#C[Si](C)(C)C)cc3)cc2)Oc2ccccc2-n2cccc2C1=O (racemic) | 10 | –
2 | CCC1(c2ccc(COc3cccc(CCN4CCCC4)c3)cc2)Oc2ccccc2-n2cccc2C1=O (racemic) | 150 | –
3 | CCC1(c2cccc(C)c2)Oc2ccccc2-n2cccc2C1=O (racemic) | 150 | –
4 | CCN(CC)CCc1cccc(OCc2ccc(C3(CC)Oc4ccccc4-n4cccc4C3=O)cc2)c1 (racemic) | 200 | –
5 | CCC1(c2ccc(CSc3ccccc3F)cc2)Oc2ccccc2-n2cccc2C1=O (racemic) | 4.5 | –
6 | CCC1(c2ccc(CSc3ccc(I)cc3)cc2)Sc2ccccc2-n2cccc2C1=O (racemic) | 2.2 | –
7 | CCC1(c2ccc(CSc3c(C)cccc3Cl)cc2)Oc2ccccc2-n2cccc2C1=O (racemic) | 3 | –
8 | CCC1(c2ccc(CSc3ccc(F)c(Cl)c3)cc2)Oc2ccccc2-n2cccc2C1=O (racemic) | 11 | –
9 | CCC1(c2ccc(CSc3ccccn3)cc2)Oc2ccccc2-n2cccc2C1=O (racemic) | 4.5 | –
10 | O=C1c2cccn2-c2ccccc2SC1c1ccccc1 (racemic) | 130 | –
11 | CCC1(c2ccc(CSc3ccc(F)cc3)cc2)Oc2ccccc2-n2cccc2C1=O (racemic) | 1 | inhibition [1]: 13%
12 | O=C1c2cccn2-c2ccccc2OC1c1ccc(CSc2cccc(C(F)(F)F)c2)cc1 (racemic) | 9 | –
13 | O=C1c2cccn2-c2ccccc2OC1c1ccc(CSc2ccccc2)cc1 (racemic) | 4 | –
14 | CCC1(c2ccc(CSc3cccc(F)c3)cc2)Oc2ccccc2-n2cccc2C1=O (racemic) | 4 | –
15 | CCC1(c2ccc(CSc3c(Cl)cccc3Cl)cc2)Oc2ccccc2-n2cccc2C1=O (racemic) | 20 | –
16 | CCC1(c2ccc(CSc3c(Cl)cccc3Cl)cc2)Oc2ccccc2-n2cccc2C1=O (single isomer, unassigned; (-)) | 40 | –
17 | O=C1c2cccn2-c2ccccc2OC1c1ccc(CSc2ccccc2Cl)cc1 (racemic) | 4.4 | –
18 | CCC1(c2ccc(CSc3ccc([N+](=O)[O-])cc3)cc2)Oc2ccccc2-n2cccc2C1=O (racemic) | 6.2 | –
19 | CCC1(c2ccc(CSc3ccc(Br)cc3)cc2)Oc2ccccc2-n2cccc2C1=O (racemic) | 2 | IC50 (NIH3T3): 47.6 µM
20 | CCC1(c2ccc(CSc3ccccc3Cl)cc2)Sc2ccccc2-n2cccc2C1=O (racemic) | 5 | –
21 | CCC1(c2ccc(CSc3c(F)c(F)cc(F)c3F)cc2)Oc2ccccc2-n2cccc2C1=O (racemic) | 8 | –
22 | CC(=O)OC1=C(c2ccccc2)Sc2ccccc2-n2cccc21 | – | IC50 (Adenosine kinase): Not Active
23 | CCC1(c2ccc(CSc3cc(OC)ccc3OC)cc2)Oc2ccccc2-n2cccc2C1=O (racemic) | 35 | –
24 | CCC1(c2ccc(CSc3ccc(OC(F)(F)F)cc3)cc2)Oc2ccccc2-n2cccc2C1=O (racemic) | 6.7 | –
25 | CCC1(c2ccc(CSc3ccc(F)cc3F)cc2)Oc2ccccc2-n2cccc2C1=O (racemic) | 10 | –
26 | CCC1(c2ccc(CSc3ccc(Cl)cc3Cl)cc2)Oc2ccccc2-n2cccc2C1=O (racemic) | 22.5 | –

Row | Compound | IC50 (Adenosine kinase; read-out: IC50) [µM] | other results
27 | CCC1(c2ccc(CSc3cccc(C(F)(F)F)c3)cc2)Oc2ccccc2-n2cccc2C1=O (racemic) | 2.5 | inhibition [1]: 2.7%; IC50 (NIH3T3): 44.6 µM
28 | C#Cc1ccc(SCc2ccc(C3(CC)Oc4ccccc4-n4cccc4C3=O)cc2)cc1 (racemic) | 15 | inhibition [1]: 16%
29 | CCC1(c2ccc(CSc3ccc(I)cc3)cc2)Oc2ccccc2-n2cccc2C1=O (racemic) | 2.5 | IC50 (NIH3T3): 43.5 µM
30 | CCC1(c2ccc(CSc3cccc(OC(F)(F)F)c3)cc2)Oc2ccccc2-n2cccc2C1=O (racemic) | 3.2 | –
31 | CCC1(c2ccc(CSc3cccc(Cl)c3Cl)cc2)Oc2ccccc2-n2cccc2C1=O (racemic) | 3 | –
32 | CCC1(c2ccc(CSc3ccc(OC)cc3)cc2)Oc2ccccc2-n2cccc2C1=O (racemic) | 14 | –
33 | CCC1(c2ccc(CSc3cccc(OC)c3)cc2)Oc2ccccc2-n2cccc2C1=O (racemic) | 12.5 | –
34 | CCC1(c2ccc(CSc3ccc(Cl)c(Cl)c3)cc2)Oc2ccccc2-n2cccc2C1=O (racemic) | 10 | –
35 | CCC1(c2ccc(COc3ccc(I)cc3Cl)cc2)Oc2ccccc2-n2cccc2C1=O (racemic) | 1.2 | –
36 | CCC1(c2ccc(COc3cccc(CCO)c3)cc2)Oc2ccccc2-n2cccc2C1=O (racemic) | 8 | –
37 | O=C1c2cccn2-c2ccccc2OC1c1ccccc1 (racemic) | 100 | –
38 | CCC1(c2ccc(CSc3cnccn3)cc2)Oc2ccccc2-n2cccc2C1=O (racemic) | 7 | –
39 | CCC1(c2ccc(CSc3ncc[nH]3)cc2)Oc2ccccc2-n2cccc2C1=O (racemic) | 3.5 | –
40 | CC(=O)OC1=C(c2ccccc2)Oc2ccccc2-n2cccc21 | – | IC50 (Adenosine kinase): Not Active
41 | CCC1(c2ccc(CSc3ccc(F)cc3Cl)cc2)Oc2ccccc2-n2cccc2C1=O (racemic) | 2.5 | –
42 | CCC1(c2ccc(CSc3cc(Cl)ccc3Cl)cc2)Oc2ccccc2-n2cccc2C1=O (racemic) | 14 | –
43 | CCC1(c2ccc(CSc3ccc(C#C[Si](C)(C)C)cc3)cc2)Sc2ccccc2-n2cccc2C1=O (racemic) | 2 | –
44 | CCC1(c2ccc(CSc3cccc(Cl)c3)cc2)Oc2ccccc2-n2cccc2C1=O (racemic) | 3.5 | –
45 | CCC1(c2ccc(CSc3ncccn3)cc2)Oc2ccccc2-n2cccc2C1=O (racemic) | 7 | –
46 | CCC1(c2ccc(C)cc2)Oc2ccccc2-n2cccc2C1=O (racemic) | 80 | –
47 | CCC1(c2ccc(CSc3cccc(C)c3)cc2)Oc2ccccc2-n2cccc2C1=O (racemic) | 21.4 | –
48 | CCC1(c2ccc(CSc3ccc(I)cc3Cl)cc2)Oc2ccccc2-n2cccc2C1=O (racemic) | 2 | –
49 | CCC1(c2ccccc2)Oc2ccccc2-n2cccc2C1=O (racemic) | 85 | –
50 | CN(C)c1ccc2n1-c1ccccc1SC(c1ccccc1)C2=O (racemic) | > 1000 | –
51 | CCC1(c2ccc(CSc3ccccc3Cl)cc2)Oc2ccccc2-n2cccc2C1=O (racemic) | 1 | inhibition [1]: 6.5%; IC50 (NIH3T3): 97.8 µM
52 | CCC1(c2ccc(CSc3c(Cl)cccc3Cl)cc2)Oc2ccccc2-n2cccc2C1=O (single isomer, unassigned; (+)) | 7.5 | –
